Source: PMC10496428 (ACS Infectious Diseases, 2023)

What was measured:
[1] = tested on: P. falciparum Hyp1-Nluc late schizonts; test: 4 h egress assay; format: cell-based, Plasmodium falciparum; settings: for 4-Hour Egress EC50: dilution series, DNI = did not inhibit
Summary of the method: (§1)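 Hyp1-Nluc 3D7 parasites were sorbitol-synchronised, grown to late schizonts and isolated on a 67% Percoll gradient. They were given a 4 h window to egress and invade RBCs in test compound, either at 10× growth EC50 or as a dilution series. Egress was read as Nluc in harvested medium with NanoGlo substrate. Background controls were subtracted from egress and invasion values, then normalised to 0.1% DMSO. Three biological replicates were run, with SD.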

[2] = tested on: P. falciparum Nluc trophozoite-stage parasites; test: Protein secretion and export; format: cell-based, Plasmodium falciparum; settings: 5 h treatment; brefeldin A 5 μg/mL, torin 2 10 nM, M-797 4.8 μM, OGHL250 3.1 μM, WEHI-518 200 nM, C3 1.2 μM, KDU731 300 nM
Summary of the method: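 Nluc-exporting P. falciparum, synchronized with 5% sorbitol and Percoll, grown in human RBCs at 37 °C under 1% O2/5% CO2; trophozoites at 20–24 hpi treated 5 h with test compound (0.1% DMSO vehicle). Cells differentially lysed to release RBC only, RBC plus PV, or all compartments, and Nluc signal measured in each fraction. Three biological replicates of three technical replicates.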

[3] = tested on: P. falciparum purified merozoites (Nluc parasites); test: Invasion inhibition assay with purified merozoites; format: cell-based, Plasmodium falciparum; settings: heparin 100 μg/mL, C1 4 μM, chloroquine 75 nM
Summary of the method: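 Purified Nluc merozoites were exposed to test compound for 30 min. Compound was then removed and newly invaded parasites grown for 24 h before Nluc quantification. Controls were heparin (100 μg/mL), C1 (4 μM) and chloroquine (75 nM). Values are relative to DMSO, with three biological replicates.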

[4] = tested on: P. falciparum Hyp1-Nluc parasites; test: 4 h invasion / early ring-stage development assay; format: cell-based, Plasmodium falciparum; settings: 4 h treatment at 10× EC50 for growth; for Invasion / early ring-stage development normalized to 0.1% DMSO: then 24 h growth without compound
Summary of the method: as §1

Nluc = Nluc counter screen on parasite lysates; format: biochemical; settings: 10x EC50 of growth, 10 min at 37 °C
Summary of the method: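 Hyp1-Nluc schizonts at 1% haematocrit and 1–2% parasitaemia were lysed in 1x NanoGlo buffer. Lysates were added to test compound and incubated 10 min at 37 °C. Nluc activity was read by furimazine bioluminescence and normalised to 0.1% DMSO.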

[5] = tested on: MMV390048 resistant Dd2 with S743T mutation in PI4KIIIB; test: 72 h growth assay, [3H]-hypoxanthine incorporation; format: cell-based, Plasmodium falciparum; settings: 3H-hypoxanthine incorporation assay
Summary of the method: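 This was a modified [3H]-hypoxanthine incorporation assay over 72 h. It compared parental Dd2 with an MMV390048-resistant Dd2 line carrying PI4KIIIB S743T.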

In the case of `COc1cc(C(=O)N(C)C)ccc1-c1cc2nccc(-c3ccc4ccncc4c3)c2o1` [OGHL250, N(C)(C)C(=O)c1cc(c(cc1)-c5oc2c(nccc2-c4cc3cnccc3cc4)c5)OC], the “4-Hour Egress EC50” value [1] is reported as “did not inhibit parasite egress” and the “Export of Nluc reporter into the RBC compartment relative to DMSO” value [2] is reported as “did not significantly reduce export”.

For `CCN(CC)CCCC(C)Nc1ccnc2cc(Cl)ccc12` (stereo not shown) [chloroquine], the “Invasion of purified merozoites relative to 0.1% DMSO (controls)” value [3] was “had no effect on invasion”.

`C[C@H]1CCC/C=C/[C@@H]2C[C@H](O)C[C@H]2[C@H](O)/C=C/C(=O)O1` [brefeldin A] was tested, and the “Export of Nluc reporter into the RBC compartment relative to DMSO” value [2] was “significantly reduced export into the RBC compartment”.

In the case of `CNS(=O)(=O)c1ccccc1Nc1nc(Nc2ccc(N3CCOCC3)cc2OC)ncc1Br` [OGHL134, Brc1c(nc(nc1)Nc2c(cc(cc2)N3CCOCC3)OC)Nc4c(cccc4)S(=O)(=O)NC], the “Invasion inhibition normalized to 0.1% DMSO” value [4] is reported as less than 50% and the “Invasion / early ring-stage development normalized to 0.1% DMSO” value [4] is reported as “borderline”.

In the case of `COc1cc(OC)c(CCNC(=O)c2cn3cc(-c4cc(OCC(=O)O)ccc4OC)nc3s2)c(OC)c1` [OGHL239, s1c3n(cc1C(=O)NCCc2c(cc(cc2OC)OC)OC)cc(n3)-c4c(ccc(c4)OCC(=O)O)OC], the “direct inhibition of Nluc activity in parasite lysates” value (Nluc) is reported as “strongly inhibit Nluc activity”.

In the case of `COc1ccc(-c2c(C)nn3c(N)c(C#N)cnc23)cc1OC` [Compound M-797], the “4-Hour Egress EC50” value [1] is reported as “did not block egress”, the “Export of Nluc reporter into the RBC compartment relative to DMSO” value [2] is reported as “significantly reduced export into the RBC compartment” and the “fold resistance of S743T parasites compared to parental Dd2” value [5] is reported as 2 fold.

With `COc1ccc(CNc2nc(-c3ccc(C(=O)O)nc3)nc3sc4c(c23)CCCC4)cc1Cl` [OGHL121, Clc1c(ccc(c1)CNc2nc(nc3sc4c(c32)CCCC4)-c5cnc(cc5)C(=O)O)OC] the “Invasion inhibition normalized to 0.1% DMSO” value [4] was less than 50% and the “Invasion / early ring-stage development normalized to 0.1% DMSO” value [4] was “borderline”.

With `Cn1cc(-c2cnc3[nH]cc(-c4cn(Cc5cccc(F)c5F)nn4)c3c2)cn1` [OGHL169, Fc1c(cccc1Cn2nnc(c2)-c3c[nH]c4ncc(cc43)-c5cn(nc5)C)F] the “Invasion inhibition normalized to 0.1% DMSO” value [4] was less than 50% and the “Invasion / early ring-stage development normalized to 0.1% DMSO” value [4] was less than 50%.

In the case of heparin, the “Invasion / early ring-stage development normalized to 0.1% DMSO” value [4] is reported as “almost complete invasion inhibition”.

For `Nc1ccc(-c2ccc3ncc4ccc(=O)n(-c5cccc(C(F)(F)F)c5)c4c3c2)cn1` [torin 2], the “Export of Nluc reporter into the RBC compartment relative to DMSO” value [2] was “significantly reduced export into the RBC compartment”.

For `CN(C(=O)c1ccn2ncc(-c3ccc(C(N)=O)cc3)c2c1)c1ccc(C#N)cn1` [KDU731], the “Export of Nluc reporter into the RBC compartment relative to DMSO” value [2] was “reduced protein export into the RBC compartment”.

In the case of `CN1CCC(c2cc(-c3ccncc3)c(-c3ccc(F)cc3)[nH]2)CC1` [Compound C1, 4-[2-(4-fluorphenyl)-5-(1-methylpiperidine-4-yl)-1H-pyrrol-3-yl]pyridine], the “Egress over a 4 h window, compared to 0.1% DMSO control normalized to 100%” value ([1]; OGHL compounds at 10× EC50 of growth) is reported as 38% and the “Invasion of purified merozoites relative to 0.1% DMSO (controls)” value [3] is reported as “directly inhibited merozoite invasion”.
